The text below walks through data of ChEMBL document CHEMBL4513216, “Probing the Open Global Health Chemical Diversity Library for Multistage-Active Starting Points for Next-Generation Antimalarials” (ACS Infect Dis, 2020).

The series in a line: Toxicity liver stage against HepG2, at 10uM. In kind it is cell-based. Set-up: test concentration 10 uM, cell line HepG2-A16-CD81EGFP. Particulars: human, HepG2-A16-CD81EGFP cells; read-out: INHIBITION
An outline of the steps:
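Uninfected HepG2-A16-CD81EGFP cells, 3 × 10^3 per well, 1536-well, plated on prespotted compound at 10 μM final, parasite-free screening media added to match infected plates; puromycin 10 μM positive, DMSO 0.5% negative; run in parallel with 48 h PbLuc assay at 37 °C, 5% CO2; viability by CellTiter-Glo luminescence, normalized to controls.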

Each structure is given as a SMILES string.

Take `COc1ncccc1CN1CCC2(CCCN2S(C)(=O)=O)CC1`: the cytotoxicity at 10 µM came out at 8.86%.

With `COCCNC(=O)NC(=O)CNc1c(F)cccc1N1CCCC1`, the cytotoxicity at 10 µM was -2.05%.

With `Cc1cn[nH]c1C1CCCN1Cc1ccc(F)c(F)c1` (stereo not drawn), the cytotoxicity at 10 µM was found to be 4.14%.

Consider `CN1CCC2(CC1)C(=O)N(C)c1ccc(F)cc12`, for which the cytotoxicity at 10 µM is -115%.

As to `CCC(NCc1ncc[nH]1)c1nc(C(F)(F)F)cs1` (stereo not drawn), the cytotoxicity at 10 µM is 8.02%.

In the case of `CC(C)c1cc(C(=O)O)nc2[nH]c(=O)[nH]c(=O)c12`, the cytotoxicity at 10 µM was -3.25%.

With `COCc1nc(N(C)C)ncc1C(=O)NC(C)c1ccccc1` (stereo not drawn), the cytotoxicity at 10 µM was determined as 6.03%.

For `O=C(c1ccn(COc2ccc(F)cc2)n1)N1CCCC1`, the cytotoxicity at 10 µM is 6.25%.

`OCCn1cc(CN2CCN(CCOc3ccc(F)cc3)CC2)cn1`: the cytotoxicity at 10 µM is -11.1%.

Consider `Cc1sc2nc(CCN)nc(N(CCN(C)C)CC3CCCO3)c2c1C` (stereo not drawn), for which the cytotoxicity at 10 µM is -9.54%.

For `CC(=O)NCC(=O)N1CCc2c(CN(C)C)nn(C(C)C)c2C1`, the cytotoxicity at 10 µM was -4.94%.

With `COc1ccccc1OC1CCN(Cc2ccc(N(C)C)nc2)CC1`, the cytotoxicity at 10 µM is -11.8%.

Take `O=C(Cc1ccccc1)N1CCC2(CC(=O)N(c3ccsc3)C2)C1` (stereo not drawn): the cytotoxicity at 10 µM is -10.2%.

Regarding `CN(CC(O)C1CC1)C(=O)Nc1ccc(F)c(-n2cccc2)c1` (stereo not drawn), the cytotoxicity at 10 µM came to 2.2%.

In the case of `O=C(Cc1n[nH]c2ccccc12)N1CCCC1Cn1cccn1` (stereo not drawn), the cytotoxicity at 10 µM is -14.7%.

On to `CCN1CC(COC(=O)c2ccc(N(C)C)cc2F)CC1=O` (stereo not drawn), for which the cytotoxicity at 10 µM turned out to be 2.38%.

For the compound `CCOc1cc(=O)n2c(c1C(=O)OCc1cccc(C)c1)CCCC2`, the cytotoxicity at 10 µM is -15.1%.

As to `COc1cc(C2SC(C)=Nc3c2c(=O)[nH]n3C2CCCC2)ccc1O` (stereo not drawn), the cytotoxicity at 10 µM came to 3.54%.

For `CCn1cc(C(=O)NCCN2CCCc3ccccc32)c(C)n1`, the cytotoxicity at 10 µM is 4.23%.

Regarding `NC1CCCCN(Cc2ccccc2CS(=O)(=O)c2ccccc2)C1` (stereo not drawn), the cytotoxicity at 10 µM was -20.9%.

For the compound `CC(NC1CCN(CCS(C)(=O)=O)CC1)c1cnn(C(C)C)c1` (stereo not drawn), the cytotoxicity at 10 µM is -0.132%.

`Cc1nc(C2CCCN(C(=O)c3cc(Cl)c[nH]3)C2)no1` (stereo not drawn): the cytotoxicity at 10 µM was -8.29%.

For `CCC(CC)C(=O)N1CCOC2(CNC2)C1`, the cytotoxicity at 10 µM was -0.184%.

In the case of `COc1ccccc1N1CCN(C(=O)CCn2nnnc2C)CC1(C)C`, the cytotoxicity at 10 µM was 6.48%.

With `Cc1nc(N)cc(C2CCN2CCOc2ccccc2)n1` (stereo not drawn), the cytotoxicity at 10 µM was 10%.

`Cc1cc(C)n(CCN(C)c2ccc(-c3nc(C4CC4)no3)cn2)n1`: the cytotoxicity at 10 µM amounted to 6.08%.

As for `N#Cc1cc2c(=O)n(CC(O)c3cccc(O)c3)ccc2[nH]c1=O` (stereo not drawn), the cytotoxicity at 10 µM was 2.86%.

As for `CC(C)c1nccn1C1CCCN(C(=O)c2cc(C(N)=O)cs2)C1` (stereo not drawn), the cytotoxicity at 10 µM is -2.61%.

Turning to `NC(=O)c1cccc2nc([C@H]3CCN(Cc4ccccc4F)C3)[nH]c12`, the cytotoxicity at 10 µM is 20.8%.

Turning to `c1nc2n(n1)CC(NCc1nc(-c3ccsc3)no1)CC2` (stereo not drawn), the cytotoxicity at 10 µM was -8.13%.

Take `O=S(=O)(C1CC1)N1Cc2[nH]nc(COCC3CC3)c2C1`: the cytotoxicity at 10 µM was 16.4%.

On to `CCCN1CC2(CCN(c3ncc(F)cn3)CC2)CC1C(=O)O` (stereo not drawn), for which the cytotoxicity at 10 µM was -1.71%.

With `NC(=O)NCC(=O)N1CCC(c2cc(-c3ccccc3Cl)n[nH]2)CC1`, the cytotoxicity at 10 µM was -0.208%.

Regarding `O=C(c1cc(-n2cnnn2)ccc1Cl)N1CCN(c2ccccc2)CC1`, the cytotoxicity at 10 µM worked out at 11.3%.

Regarding `COc1cc2c(cc1OC)S(=O)(=O)N(Cc1cc(C)on1)C2=O`, the cytotoxicity at 10 µM was 11.3%.

In the case of `CN1CCN(c2cc(CNC(=O)c3ccc(=O)n(C)c3)ccn2)CC1`, the cytotoxicity at 10 µM is -6.95%.

Consider `O=C(O)c1cncc(Cc2ccccc2F)c1`, for which the cytotoxicity at 10 µM worked out at 0.812%.

As for `CN(C)C(=O)N1C[C@H]2CC[C@@H](C1)N(C(=O)c1c(Cl)cccc1Cl)C2`, the cytotoxicity at 10 µM stood at 7.2%.

For `COCCc1noc(CN2CCCC2c2noc(C)n2)n1` (stereo not drawn), the cytotoxicity at 10 µM was determined as 4.73%.

`N#Cc1ccccc1OCCN1CCCC1Cn1cccn1` (stereo not drawn): the cytotoxicity at 10 µM was -9.14%.

As for `CCC[C@@H]1CN(C(=O)Cc2sc(C)nc2C)C[C@H]1C(=O)O`, the cytotoxicity at 10 µM is -125%.

For `CN(C)CCO[C@H]1CN(Cc2ccco2)[C@@H]2COC[C@H]12`, the cytotoxicity at 10 µM was -98.2%.

As for `CN(C)C(=O)c1cnc2n1CCN(Cc1ccc3c(c1)OCO3)C2`, the cytotoxicity at 10 µM was -69%.

With `CCn1ncc2c1C(COC)CN(Cc1ccsc1)C2` (stereo not drawn), the cytotoxicity at 10 µM was -7.47%.

`Cn1cccc1C(=O)N1CCC2(CCCN2Cc2ccccc2)CC1`: the cytotoxicity at 10 µM came to 0.929%.

With `CC(=O)Nc1nc(CN2CCOC(Cn3cccn3)C2)cs1` (stereo not drawn), the cytotoxicity at 10 µM is -5.69%.

Turning to `CN1CCN(CCCNC(=O)CCc2nc3cc(Br)cnc3[nH]2)CC1`, the cytotoxicity at 10 µM is -124%.

With `CC(C)C(=O)NC1COC2(CCN(C(=O)c3ccc[nH]3)CC2)C1` (stereo not drawn), the cytotoxicity at 10 µM was found to be 6.15%.

Take `CC(=O)c1cn(CCC(=O)NCCCC(=O)O)c2ccccc12`: the cytotoxicity at 10 µM was -1.63%.

Regarding `CCOc1ccc(NC(C)c2nnnn2-c2ccccc2)cc1CO` (stereo not drawn), the cytotoxicity at 10 µM was -5%.

For `CN(Cc1cc(Br)cs1)Cc1nnsc1Cl`, the cytotoxicity at 10 µM was -7.38%.

Regarding `CC(C)CCn1cc(C(C(=O)O)N2CCC(c3ccncc3)CC2)cn1` (stereo not drawn), the cytotoxicity at 10 µM came out at 3.34%.

Take `CC(C)(C)CCNc1nccc(-c2c[nH][nH]c2=O)n1`: the cytotoxicity at 10 µM was -5.25%.

Regarding `C/C(NC(=O)c1cccs1)=C1\C(=O)C[C@@H]2[C@H]1C2(C)C`, the cytotoxicity at 10 µM is -1.18%.

As for `CN(c1ccc(C(=O)NCCN2CCOCC2)c(Cl)c1)S(C)(=O)=O`, the cytotoxicity at 10 µM was -11.1%.

With `Cc1cc(CNC(=O)Cc2c(C)nc3cc(=O)[nH]n3c2C)no1`, the cytotoxicity at 10 µM was -7.36%.

With `CN(C)Cc1ccc(C2CCCCN2C(=O)c2ncccc2O)cc1` (stereo not drawn), the cytotoxicity at 10 µM was -6.59%.

In the case of `CCc1nc(C2CCCN2CC(=O)NCCOc2ccccc2)no1` (stereo not drawn), the cytotoxicity at 10 µM was -16.4%.

Turning to `CC(=O)N1CCC2(C1)c1ccccc1S(=O)(=O)N2CCC(C)C` (stereo not drawn), the cytotoxicity at 10 µM is -9.11%.

For the compound `COCCN(Cc1ccoc1)S(=O)(=O)c1cccc(C(F)(F)F)c1`, the cytotoxicity at 10 µM was 3.17%.

As for `NCC1CN(Cc2cn(CCC(N)=O)c3ccccc23)CCO1` (stereo not drawn), the cytotoxicity at 10 µM is 4.01%.

`Cc1cc(=O)[nH]c(=O)n1Cc1ccccc1`: the cytotoxicity at 10 µM is -42.6%.

Regarding `Cc1nn(C)c2ncc(CN3CCN(Cc4ccco4)CC3)cc12`, the cytotoxicity at 10 µM was 0.243%.

As to `CN1C[C@H](COCC2CC2)[C@H]2CCN(Cc3ccco3)CC[C@H]2C1=O`, the cytotoxicity at 10 µM was -4.84%.

As to `NC(=O)CN1CCC(c2noc3cc(F)ccc23)CC1`, the cytotoxicity at 10 µM was 5.47%.

As to `CCN(CC)Cc1ccc(C(=O)NC2CCc3cc(Cl)ccc32)o1` (stereo not drawn), the cytotoxicity at 10 µM was -3.81%.

`CC(C)CCN1CCc2[nH]nc(C(=O)N3CC=CC3)c2C1`: the cytotoxicity at 10 µM is -121%.

For `O=C(c1cccnc1)N1CCOC(CCCc2ccccc2)C1` (stereo not drawn), the cytotoxicity at 10 µM came out at 7.07%.

As for `Cc1cn(CC(=O)Nc2cc(C(C)C)nn2C)cn1`, the cytotoxicity at 10 µM was 5.44%.

For `CCOc1ccc(C(=O)CCC(=O)N(C)Cc2noc(C)n2)cc1C`, the cytotoxicity at 10 µM was -4.34%.

For the compound `O=C(c1cc[nH]n1)N(Cc1cccc(O)c1)CC1CC1`, the cytotoxicity at 10 µM amounted to 8.27%.

Take `CCCN(CCO)C(=O)c1cc(COc2ccc3c(c2)CCCC3)on1`: the cytotoxicity at 10 µM is -159%.

For the compound `Cc1csc(NC(=O)C2CSCCC(=O)N2)n1` (stereo not drawn), the cytotoxicity at 10 µM came out at 4.14%.

For `COc1ccc(CCN(C)C(=O)c2cc(C(C)=O)c[nH]2)cc1OC`, the cytotoxicity at 10 µM came to 5.38%.

Regarding `Cc1nc(N2CCCC2)nc2c1CN(C(=O)N(C)C)CC2`, the cytotoxicity at 10 µM worked out at 4.29%.

Consider `Cc1nc2cc(C(=O)N3CCCC(n4ccnc4)C3)ccc2n1C` (stereo not drawn), for which the cytotoxicity at 10 µM was -8.44%.

Take `CNS(=O)(=O)CC(=O)NC(c1cc(C)sc1C)C(C)C` (stereo not drawn): the cytotoxicity at 10 µM was 0.918%.

With `COCC(=O)N1CCCC1(C)c1nc(C)cc(O)n1` (stereo not drawn), the cytotoxicity at 10 µM was -28.5%.

Take `Cc1ccccc1C(C)NC(=O)CSCC#N` (stereo not drawn): the cytotoxicity at 10 µM is -10.2%.

For `O=C(N1CCCO1)[C@]12COC[C@H]1CN(Cc1cccnc1)C2`, the cytotoxicity at 10 µM came out at 8.25%.

Turning to `Cc1ccc(C(=O)N2C[C@H]3CNC[C@H]3C2)cn1`, the cytotoxicity at 10 µM is -1.16%.

In the case of `CCc1nnc(CN(C)Cc2cccc(C(=O)Nc3cnn(C)c3)c2)o1`, the cytotoxicity at 10 µM is -5.54%.

In the case of `Cc1ccc(CNC(=O)c2ccc(F)cc2)o1`, the cytotoxicity at 10 µM is -3.35%.

For `Cn1ccnc1CN1C[C@@H](CN2CCC(CO)CC2)[C@@H](CO)C1`, the cytotoxicity at 10 µM is -15.5%.

Take `CCN(Cc1ccccc1C)S(C)(=O)=O`: the cytotoxicity at 10 µM was 9.23%.

Take `Cc1cc(=O)c(C(=O)N2CCCCC2c2ccc(F)cc2)c[nH]1` (stereo not drawn): the cytotoxicity at 10 µM was found to be 3.71%.

Turning to `Cc1nc(CN2CCCC(CCc3ccc(F)cc3F)C2)c[nH]1` (stereo not drawn), the cytotoxicity at 10 µM is -9.67%.

For `COc1ncccc1C(=O)NCCn1cnc(C)cc1=O`, the cytotoxicity at 10 µM is -0.37%.

Regarding `COCC(C)NC(=O)CN1CCC(CO)CC1` (stereo not drawn), the cytotoxicity at 10 µM was -6.16%.

For the compound `OC(CN(Cc1ccccc1)Cc1ccncc1)c1ccco1` (stereo not drawn), the cytotoxicity at 10 µM was determined as 24.7%.

On to `CC(C)NC1CCc2c(ccc(=O)n2CCN2CCOCC2)C1` (stereo not drawn), for which the cytotoxicity at 10 µM turned out to be 7.64%.

Regarding `CNC(=O)c1ccc(-c2ccc(CNS(=O)(=O)N(C)C)cc2)nc1C`, the cytotoxicity at 10 µM was -2.05%.

For the compound `CC(=O)Nc1cnc(Oc2ccccc2F)nc1`, the cytotoxicity at 10 µM was -4.23%.

With `Cc1ncc(-c2ccncc2)c(C2CCCN(C(=O)c3ccno3)C2)n1` (stereo not drawn), the cytotoxicity at 10 µM is 11.9%.

As to `CCOCC1CN(C(=O)C2CCOCC2)Cc2cnn(C)c21` (stereo not drawn), the cytotoxicity at 10 µM is -1.05%.

Turning to `Cc1nc(CN2CCCCC2CCc2ccc(O)cc2)no1` (stereo not drawn), the cytotoxicity at 10 µM came to 1.18%.

For the compound `CN(Cc1ccccc1)C(=O)CCNS(=O)(=O)c1cccnc1`, the cytotoxicity at 10 µM is -1.24%.

For `COc1cccc(CNCc2c(C(C)C)nn(C)c2N(C)C)c1OC`, the cytotoxicity at 10 µM worked out at 1.87%.
